Source: ChEMBL document CHEMBL1153766, “Regioselective reaction: synthesis and pharmacological study of Mannich bases containing ibuprofen moiety” (2009)
The source made the active and inactive calls. The rule behind the calls is not given here.

Columns and labels:
[1] = tested on: Rattus norvegicus; test: Antiinflammatory activity against Wistar albino rat assessed as inhibition of carrageenan-induced paw edema at 20 mg/kg, po administered 30 mins prior to carrageenan challenge measured after 3 hrs; assay type: functional
Method in brief: (§1)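 Carrageenan paw oedema in Wistar albino rats (Winter method). Compounds given orally at 20 mg/kg as a suspension in 1% carboxymethyl cellulose, 30 min before 0.1 mL of 1% w/v carrageenan injected into the plantar region of the paw. Paw volume measured by plethysmography at 30, 60, 90, 120, 150 and 180 min. Inhibition calculated relative to vehicle controls. Mean ± SEM.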

[2] = tested on: Escherichia coli; test: Antimicrobial activity against Escherichia coli at 1000 ug after 24 to 48 hrs by well diffusion method; assay type: functional, organism-based
Method in brief: (§2)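 Agar well diffusion against Staphylococcus aureus, Escherichia coli and Aspergillus. Compounds dissolved in DMF (10 mg in 10 mL), and the solution placed into wells cut with a borer. Plates incubated at 37 °C for 24–48 h, then inspected.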

[3] = tested on: Aspergillus; test: Antimicrobial activity against Aspergillus at 1000 ug after 24 to 48 hrs by well diffusion method; assay type: functional, organism-based; method in brief: as §2
[4] = tested on: Staphylococcus aureus; test: Antimicrobial activity against Staphylococcus aureus at 1000 ug after 24 to 48 hrs by well diffusion method; assay type: functional, organism-based; method in brief: as §2
[5] = tested on: Rattus norvegicus; test: Antiinflammatory activity against Wistar albino rat assessed as inhibition of carrageenan-induced paw edema at 20 mg/kg, po administered 30 mins prior to carrageenan challenge measured after 0.5 hrs; assay type: functional; method in brief: as §1
[6] = tested on: Rattus norvegicus; test: Antiinflammatory activity against Wistar albino rat assessed as inhibition of carrageenan-induced paw edema at 20 mg/kg, po administered 30 mins prior to carrageenan challenge measured after 1 hrs; assay type: functional; method in brief: as §1
[7] = tested on: Rattus norvegicus; test: Antiinflammatory activity against Wistar albino rat assessed as inhibition of carrageenan-induced paw edema at 20 mg/kg, po administered 30 mins prior to carrageenan challenge measured after 2 hrs; assay type: functional; method in brief: as §1
[8] = tested on: Rattus norvegicus; test: Antiinflammatory activity against Wistar albino rat assessed as inhibition of carrageenan-induced paw edema at 20 mg/kg, po administered 30 mins prior to carrageenan challenge measured after 1.5 hrs; assay type: functional; method in brief: as §1
[9] = tested on: Rattus norvegicus; test: Antiinflammatory activity against Wistar albino rat assessed as inhibition of carrageenan-induced paw edema at 20 mg/kg, po administered 30 mins prior to carrageenan challenge measured after 2.5 hrs; assay type: functional; method in brief: as §1
[10] = tested on: Mus musculus; test: Analgesic activity against Swiss albino mouse assessed as increase in paw licking or jump response at 10 mg/kg, po after 1.5 hrs by hot plate method; assay type: functional
Method in brief: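 Hot-plate test in Swiss albino mice, 6 per group. Compounds given orally by gavage as a suspension in 1% carboxymethyl cellulose, 10 mg/kg. Animals placed on a plate held at 55 ± 1 °C, with paw licking or jumping as the end point. Reaction time recorded at 30, 60 and 90 min after dosing. Percentage increase in reaction time calculated using the maximum tolerated reaction time. Mean ± SEM.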

SMILES | inhibition in vivo at 20 mg/kg [1] | Activity [2] | Activity [3] | Activity [4] | inhibition in vivo at 20 mg/kg [5] | inhibition in vivo at 20 mg/kg [6] | inhibition in vivo at 20 mg/kg [7] | inhibition in vivo at 20 mg/kg [8] | inhibition in vivo at 20 mg/kg [9] | Activity [10]
CC(C)Cc1ccc(C(C)c2nn(CN(c3ccccc3)c3ccccc3)c(=S)n2/N=C/c2ccc(Br)cc2)cc1 (centres undefined) | 57% | inactive | inactive | inactive | 9% | 10% | 38% | 38% | 57% | –
CC(C)Cc1ccc(C(C)c2nn(CN3CCOCC3)c(=S)n2/N=C/c2ccc([N+](=O)[O-])cc2)cc1 (centres undefined) | 73% | inactive | inactive | inactive | 12% | 52% | 54% | 65% | 71% | 79.6%
CC(C)Cc1ccc(C(C)c2nnc(S)n2/N=C/c2ccc(Cl)cc2)cc1 (centres undefined) | 64% | inactive | inactive | inactive | 62% | 49% | 57% | 52% | 62% | –
O=C(O)Cc1ccccc1Nc1c(Cl)cccc1Cl [DICLOFENAC] | 65% | – | – | – | 83% | 59% | 87% | 70% | 69% | 79.24%
CC(C)Cc1ccc(C(C)C(=O)O)cc1 (centres undefined) [IBUPROFEN] | 42% | – | – | – | 20% | 18% | 36% | 25% | 39% | –
Cc1ccc(/C=N/n2c(C(C)c3ccc(CC(C)C)cc3)nn(CN3CCOCC3)c2=S)cc1 (centres undefined) | 68% | inactive | inactive | inactive | 0% | 23% | 60% | 64% | 67% | 64.32%
CC(C)Cc1ccc(C(C)c2nnc(S)n2/N=C/c2ccc(Br)cc2)cc1 (centres undefined) | 72% | inactive | inactive | inactive | 0% | 16% | 60% | 65% | 70% | –
CC(C)Cc1ccc(C(C)c2nn(CN3CCN(C)CC3)c(=S)n2/N=C/c2ccc([N+](=O)[O-])cc2)cc1 (centres undefined) | 74% | inactive | inactive | inactive | 38% | 70% | 68% | 82% | 75% | 70.75%
CC(C)Cc1ccc(C(C)c2nn(CN3CCOCC3)c(=S)n2/N=C/c2ccc(Cl)cc2)cc1 (centres undefined) | 74% | inactive | inactive | inactive | 90% | 42% | 61% | 61% | 73% | 76.49%
CC(C)Cc1ccc(C(C)c2nnc(S)n2N)cc1 (centres undefined) | 56% | inactive | inactive | inactive | 30% | 32% | 45% | 46% | 50% | –
